# Bridge positions count the residues as written; N and C are the ends. Ends that are not written are not given here.
# Key:
# [1] = test system: human ErbB1 receptor (hErbB1) transiently expressed in HEK293T cells; experiment: BRET assay of ligand-induced ErbB1 activation; assay type: cell-based; conditions: for Agonism at / potency on mammalian ErbB1 (summary in words): summary statement
# [2] = test system: Erk1/2 phosphorylation downstream of human ErbB1 in HEK293 cells; assay type: cell-based; conditions: comparison with hEGF; 2.5 or 10 nM; n = 3
# How it was run: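 HEK293 cells at ~80% confluence were transfected with 15 ng human ErbB1 plasmid (Lipofectamine LTX) and grown 24 h in DMEM with 10% FBS. […] RIPA lysates containing protease and phosphatase inhibitors were run on SDS-PAGE and probed for phospho-Erk1/2 and GAPDH by fluorescent immunoblot. Phospho-Erk was normalised to GAPDH; n = 3, one-way ANOVA with Šídák's test.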
# [3] = test system: crickets (Acheta domesticus); experiment: Cricket righting assay after injection; assay type: in vivo; conditions: intraabdominal injection, up to 41 nmol/g (as stated in main text)
# How it was run: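 House crickets (average mass 50 mg) received intraabdominal injections of 2 μL water or test compound at 1.4 to 41.5 nmol/g. Each cricket was then placed on its back and the time taken to right itself was recorded. Treated and water groups were compared by one-way ANOVA with Šídák's test.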
# [4] = test system: sheep blowflies (Lucilia cuprina); experiment: Sheep blowfly paralysis/survival assay after injection; assay type: in vivo; conditions: intraabdominal injection, up to 41 nmol/g (as stated in main text)
# [5] = test system: fruit flies (Drosophila melanogaster); experiment: Fruit fly paralysis/survival assay after injection; assay type: in vivo; conditions: intraabdominal injection, up to 41 nmol/g (as stated in main text)
# [6] = test system: paw-withdrawal threshold to mechanical stimulus in mice; experiment: Paw-withdrawal threshold to mechanical stimulus; assay type: in vivo, mouse (C57BL/6J); conditions: 200 pmol i.pl.; measured 1 h to 7 d; vs saline; n = 6 per group
# How it was run: (§1)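 Male C57BL/6J mice (5 wk old) were given 200 pmol test compound, or vehicle alone, by shallow intraplantar hind-paw injection in 20 µL saline with 0.1% BSA. After 30 min acclimatisation on bar-bottom enclosures, paw-withdrawal thresholds were measured. Mechanical thresholds used automatic von Frey and thermal thresholds an automated thermal device. Readings were taken 3 d before injection and at 1 h–7 d, blinded, n = 6/group, two-way ANOVA with Šídák's test.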
# [7] = test system: paw-withdrawal threshold to thermal stimulus in mice; experiment: Paw-withdrawal threshold to thermal stimulus; assay type: in vivo, mouse (C57BL/6J); conditions: 200 pmol i.pl.; measured 1 h to 7 d; vs saline; n = 6 per group
# How it was run: as §1
# paw inflammation in mice = experiment: Paw inflammation: visual inspection and paw thickness by calipers; assay type: in vivo, mouse (C57BL/6J); conditions: 200 pmol i.pl.; over the time course of the experiment
# How it was run: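 In male C57BL/6J mice, 200 pmol test compound, or vehicle alone, was injected intraplantar in 20 µL saline with 0.1% BSA. The injected paw was inspected for swelling and reddening at each time point up to 7 d. At 3 d, both hind paws were measured with electronic calipers and expressed as an ipsilateral/contralateral ratio. Groups were n = 6, compared by unpaired t test.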
# [8] = test system: hypersensitivity of the injected paw in mice; experiment: Time course of hypersensitivity; assay type: in vivo, mouse (C57BL/6J); conditions: intraplantar injection in mice
# How it was run: as §1
Substance,"Activity at hErbB1 (in words) ([1]; BRET, HEK293T cells, Fig. 3A: stimulation with 100 nM ligand)",Agonism at / potency on mammalian ErbB1 (summary in words) [1],Erk1/2 phosphorylation compared with hEGF [2],Effect on crickets after injection [3],Effect on blowflies after injection [4],Effect on fruit flies after injection [5],Paw-withdrawal threshold to mechanical stimulus [6],Paw-withdrawal threshold to thermal stimulus [7],"Visual signs of inflammation (e.g., redness or swelling) (paw inflammation in mice)",Hypersensitivity of the injected paw (summary in words) [8]
"rMg1a: Mg1a produced by recombinant expression in bacteria with an additional Gly residue at the N terminus (GDISDYGDPCSDDLKDYCIHGDCFFLKELNQPACRCYTGYYGSRCEHIDHN; not fully specified; left off: His6, N-terminal, cleaved | MBP, N-terminal, cleaved)",active at hErbB1,potent ligand of mammalian ErbB1 with activity comparable to that of hEGF,equivalent to that caused by hEGF,no effect,no effect,no effect,significant decrease,significant decrease,no visual signs of inflammation,–
"Mg1a (GDISDYGDPCSDDLKDYCIHGDCFFLKELNQPACRCYTGYYGSRCEHIDHN; disulfide 10-23, 18-34, 36-45)",–,potent agonist of the mammalian EGF receptor ErbB1,–,–,–,–,–,–,–,long-lasting hypersensitivity

# Source: article PMC8851504 (Proceedings of the National Academy of Sciences of the …, 2022)
